NALP1 inh: inhibitors of NALP1 inflammasome in yeast | AID 2071 | 280,000 compounds, 0.61% hits | S. cerevisiae NALP1/ASC/caspase-1 growth, X-gal OD620, 72 h | inhibition, % at 10 µM; in the data active = inhibition mostly above about 24%, no sharp cut-off; inactive = mostly below about 32%
UBC9 SUMO inh: SUMOylation inhibition; P63279; HTRF SUMOylation assay, SAE1/SAE2 + UBC9, in vitro; inhibition, % at 35 µM; 290,000 compounds, 0.36% hits; AID 2006; in the data active = inhibition above about 50%, passing the limit was not always enough
Target sequence (P63279 whole entry, looked up): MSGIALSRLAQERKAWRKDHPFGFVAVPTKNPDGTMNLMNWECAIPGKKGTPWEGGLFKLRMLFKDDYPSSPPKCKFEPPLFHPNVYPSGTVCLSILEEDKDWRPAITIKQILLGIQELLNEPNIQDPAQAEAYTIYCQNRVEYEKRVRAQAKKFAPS
VIM-2 inhibitor: blocks Pseudomonas aeruginosa VIM-2 metallo-beta-lactamase. purified VIM-2, nitrocefin hydrolysis, epi-absorbance fluorescence. inhibition, % at 5.6 µM. 290,000 compounds, 0.89% hits. AID 1527;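 active = inhibition above the mean of all tested compounds plus 3 SD, cutoff set per screening run, cut at about 7.5% in these data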;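 also: red hydrolysis product quenches plate fluorescence so inhibitors raise well fluorescence; 0% = enzyme with DMSO and 100% = DMSO without enzyme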
DNA FID counter: displaces DNA intercalator in HCV helicase counter-screen; DNA fluorescent intercalator displacement, fluorescence; inhibition, % at 7.9 µM; 290,000 compounds, 0.17% hits; in the data active = inhibition above about 37%;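 also: 0% = vehicle and 100% = reference compound; higher means more ethidium bromide displaced from hairpin DNA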
SUMO Mot1 rescue: inhibitors of SUMOylation pathway: yeast Mot1-301 growth rescue; S. cerevisiae Mot1-301 growth rescue, ATP luminescence, 38.5C; percent above DMSO median, 100 means doubled; growth rescue, % at 18.8 µM; 320,000 compounds, 1% hits;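 active = every valid replicate shows activation above 250% relative to neutral control wells; inactive = the rest, any valid replicate at or below 250%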;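 also: OY570 slx delta 5 strain wells were the positive control but not used for scaling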
IMP-1 inh: inhibitors of Pseudomonas aeruginosa IMP-1 metallo-beta-lactamase; 290,000 compounds, 0.45% hits; inhibition, % at 5.6 µM; purified IMP-1, nitrocefin hydrolysis, epi-absorbance fluorescence;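 active = inhibition above the mean plus 3 SD of all compounds in the same screening run, cut at about 4.5% in these data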;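 also: 0% = IMP-1 with DMSO and 100% = DMSO wells lacking enzyme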
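Assay system: purified IMP-1; Quantity: IMP-1 0.2 nM before substrate addition; Medium: HEPES buffer pH 7.1 with ZnSO4 and Brij 35; Incubation: 15 min enzyme–compound preincubation, then 25 min nitrocefin reaction, 25 °C; Signal: fluorescence quenching readout, ex 480/em 530 nm; Controls: DMSO with and without IMP-1; Repeats: singlicate testing.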
* = called active by the depositor; / = not tested or not shown; + = active, no number. A selection: hits, their analogues and other compounds. The true share with any hit is near 2.9%.

SMILES	NALP1 inh	UBC9 SUMO inh	VIM-2 inhibitor	DNA FID counter	SUMO Mot1 rescue	IMP-1 inh
Cc1nc(NC2=NCN(Cc3ccccc3)CN2)nc2ccccc12	32*	22	/	/	/	/
COc1ccc(S(=O)(=O)N2CCC(C(=O)NCc3ccncc3)CC2)cc1Cl	12	5	-4	-8	-12	-4
O=C(Oc1ccc(Cl)c2cccnc12)c1cccc([N+](=O)[O-])c1	58*	11	-3	3	25	-4
COC(=O)c1sccc1NC(=O)C1CC(C)=C(C)CC1C(=O)O (stereo not drawn)	29	16	8.4*	-30	15	0
O=C(COC(=O)CCN=C1NS(=O)(=O)c2ccccc21)NNC(=O)c1ccccc1	/	/	/	/	4	/
CCC1CCCCN1C(=O)COc1c(Br)cc(Br)c2cccnc12 (stereo not drawn)	0	-8	5	-34	85	1
COc1ccc(-c2coc3c(C)c4oc(=O)c(CCC(=O)O)c(C)c4cc23)cc1	-16	23	11*	-15	9	-1
CC(C)(C)C(=O)OCc1nc(-c2ccc(C(F)(F)F)cc2)cs1	6	-17	-3	-3	7	-5
O=C(NNC(=O)C1CCN(C(=O)Nc2ccccc2)CC1)c1ccc([N+](=O)[O-])cc1	/	/	/	/	-4	/
CN1CCCN(C(=O)c2cccc3ccccc23)CC1	7	10	-2	-2	3	-4
O=C(CN1C(=O)/C(=C/c2cccc(Br)c2)SC1=S)NCCCN1CCOCC1	12	14	-3	4	-9	4.8*
CN(/N=C/c1cc(Br)cc(Br)c1O)c1ccccc1	15	2	1	2	6	8.3*
COc1ccc(OC)c(NS(=O)(=O)c2ccc(NC(C)=O)cc2)c1	4	8	-3	-1	273*	1
COc1ccc(S(=O)(=O)N2CCCC2)cc1C(C)C	4	9	-3	-17	5	-4
COc1ccc(Cc2n[nH]c(=S)n2NC(=O)Nc2ccc(Cl)c(Cl)c2)cc1	/	97*	0	-13	-29	-1
CC[N+](CC)(CC)CCCCOc1ccc2c(c1)C(=O)c1cc(OCCCC[N+](CC)(CC)CC)ccc1-2	-8	-17	0	90*	-13	0
COc1ccc(S(=O)(=O)N2CCC(C(=O)NCCC(=O)NC3CC3)CC2)cc1	34*	-6	-1	2	0	-1
O=C(CN1CCCC1)Nc1ccc(-c2nc3cc(NC(=O)CN4CCCC4)ccc3o2)cc1	20	37	5	47*	-17	-3
CCOc1ccc(N(CC)C(=O)COc2cc(=O)n(C)c3ccccc23)cc1	38	-11	-1	-32	0	-3
CC1=NN(C(=O)c2ccc(C)o2)C(O)(c2ccccc2)C1 (stereo not drawn)	20	-7	-1	-4	-17	46*
CC(=O)Nc1ccc(S(=O)(=O)Nc2nc3ccccc3nc2Nc2cccc(O)c2)cc1	14	12	-2	-10	-28	-2
CC1(C)CC(=O)C/C(=N\NC(=O)C2C3CCCCC32)C1 (stereo not drawn)	9	12	-2	-1	-16	-1
CCN1CCCC1CNC(=O)Cn1nc(C)n2nc(-c3ccccc3)cc2c1=O (stereo not drawn)	23	8	1	10	3	0
CCOC(=O)NC(=O)/C(C#N)=N/Nc1ccc(F)cc1	38*	17	0	2	-17	-5
Cc1cc(C)c(S(=O)(=O)NC(CC(=O)O)c2cccc([N+](=O)[O-])c2)c(C)c1 (stereo not drawn)	21	12	-1	-28	-17	-2
SMILES	NALP1 inh	UBC9 SUMO inh	VIM-2 inhibitor	DNA FID counter	SUMO Mot1 rescue	IMP-1 inh
N#Cc1cc(C(=O)c2ccccc2O)cn(-c2ccc(Cl)cc2)c1=O	16	16	3	-4	187	5.4*
CCOC(=O)c1c(NC(=O)c2ccc(S(=O)(=O)N3CCOCC3)cc2)sc2c1CC(C)(C)NC2(C)C	14	16	1	-3	148	-1
O=C(O)COCC(=O)NCc1csc2ccccc12	-2	3	-5	1	-14	-3
NS(=O)(=O)c1ccc(N=Nc2ccc(O)c3ncccc23)cc1	-44	-48	-2	4	-29	2
O=C(COc1ccc(F)cc1)NN1C(=O)CSC1=S	-12	-13	-8	-1	116	-7
C#CCOCCOCCOCCNc1nc(N2CCN(C(=O)[C@H]([C@@H](C)CC)n3cc([C@@H](N)Cc4ccc(O)cc4)nn3)CC2)nc(N2CCN(C(=O)[C@H](CCCCN)n3cc([C@@H](N)CO)nn3)CC2)n1	-9	6	-3	58*	-23	-3
CCN(CC(=O)Nc1ccc2c(c1)OCCO2)Cc1cc(=O)n2ccsc2n1	6	12	-5	-22	-17	-4
CCCCN(C)CCCNC(=O)c1cn(CC)c2ccc(S(=O)(=O)N3CCOCC3)cc2c1=O	27	26	-1	10	-19	0
Cc1cc(C)c2[nH]c(=O)c(C(c3nnnn3C(C)(C)C)N(Cc3ccco3)CC3CCCO3)cc2c1 (stereo not drawn)	38*	16	-4	-8	4	-3
COc1ccc(OC)c(NC(=O)C2C3CCC(C3=C(C)C)C2C(=O)O)c1 (stereo not drawn)	20	-5	8.8*	-5	93	-1
COc1cc(CNCCCN2CCOCC2)cc(Br)c1OCC(=O)N1CCCCC1	30*	4	-1	18	8	-3
COC(=O)c1ccc2[nH]c(C)cc(=O)c2c1	17	8	-2	-5	-1	-6
CNC(=S)NNC(=O)c1cccc(N(C)C)c1	-15	22	-3	-1	11	-3
O=C(c1cc(COc2cccc(C(F)(F)F)c2)on1)N1C[C@@H]2CCC[C@H]1C2	3	-7	-4	-39	0	0
CCC(C)(O)C(=O)N[C@H]1CCCN1C(=O)/C=C/c1ccccc1 (stereo partly drawn)	/	/	/	/	51	/
CSc1nncc(/C(C)=N\Nc2ccccc2)n1	15	-18	-2	-4	297*	-3
Cc1ccc2nc(/C(C#N)=C\c3ccc([N+](=O)[O-])o3)[nH]c2c1	52*	4	-2	6	72	-4
CC(C)=CC(=O)NCCc1ccccc1	1	16	-3	0	-8	-4
Cc1ccc(-c2nn(C)c(=O)c3ccccc23)cc1CNS(C)(=O)=O	13	3	7	-20	/	-2
O=C1CS/C(=C\[N+](=O)[O-])N1c1ccccc1	3	0	1	-3	/	4.6*
O=C1CCCCCN1CP(=O)(O)CCc1ccccc1	10	14	-5	2	-11	-3
